Activity calls are given as the source filed them. No cut-off for these calls is given here.
Key:
[1] = system: Rattus norvegicus; test: Protective index, ratio of TD50 for po dosed Sprague-Dawley rat to ED50 for protection against maximal electroshock-induced seizures in po dosed Sprague-Dawley rat; format: functional
[2] = system: Mus musculus; test: Anticonvulsant activity in ip dosed albino mouse assessed as protection against subcutaneous metrazole-induced seizures; format: functional, organism-based
Outline: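 Male albino Carworth Farms No. 1 mice, dosed intraperitoneally; subcutaneous metrazol seizure model run by previously reported methods under the NIH Anticonvulsant Screening Program; protection against seizures scored.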

[3] = system: Rattus norvegicus; test: Anticonvulsant activity in po dosed Sprague-Dawley rat assessed as protection against subcutaneous metrazole-induced seizures; format: functional, organism-based
Outline: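 Male albino Sprague-Dawley rats, oral dosing; subcutaneous metrazol seizure test by previously reported methods within the NIH Anticonvulsant Screening Program.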

[4] = system: Mus musculus; test: Neurotoxicity in ip dosed albino mouse assessed as time of peak effect by rotarod test; format: toxicity, organism-based; conditions: in vivo
[5] = Neurotoxicity in ip dosed albino mouse by rotarod test; format: toxicity, organism-based; conditions: in vivo
[6] = system: Mus musculus; test: Anticonvulsant activity in ip dosed albino mouse assessed as protection against maximal electroshock-induced seizures; format: functional
Outline: (§1)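 Male rodents screened through the NIH Anticonvulsant Screening Program: albino Carworth Farms No. 1 mice given compound ip, albino Sprague-Dawley rats given compound po. Maximal electroshock test: tonic hindlimb seizures were induced by corneal electrical stimulation. ED50 is given in mg/kg.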

[7] = system: Mus musculus; test: Anticonvulsant activity against maximal electroshock-induced seizures in ip dosed albino mouse assessed as time of peak effect; format: functional
[8] = system: Mus musculus; test: Protective index, ratio of TD50 for ip dosed albino mouse to ED50 for protection against maximal electroshock-induced seizures in ip dosed albino mouse; format: functional
[9] = system: Rattus norvegicus; test: Anticonvulsant activity in po dosed Sprague-Dawley rat assessed as protection against maximal electroshock-induced seizures; format: functional; outline: as §1
[10] = system: Rattus norvegicus; test: Anticonvulsant activity against maximal electroshock-induced seizures in po dosed Sprague-Dawley rat assessed as time of peak effect; format: functional
[11] = Neurotoxicity in po dosed Sprague-Dawley rat by rotarod test; format: toxicity, organism-based; conditions: in vivo
[12] = biological target: Dihydropyrimidinase-related protein 2 (Mus musculus) (UniProt O08553); test: Binding affinity to CRMP2 in ICR mouse brain […] at 5 uM by Western blot analysis in presence of rhodamine-containing 4-(3,6,9,12-tetraoxapentadec-14-ynylcarbamoyl)-2-(3,6-bis(dimethylamino)xanthylium-9-yl)benzoate; format: tissue-based
Outline: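 Soluble brain proteome from male 2-month ICR mice was Dounce-homogenized in 50 mM HEPES pH 7.4. It was spun at 1200 × g for 12 min, then at 100,000 × g for 1 h at 4 °C, and exchanged into pH 8.0 HEPES. Aliquots (2.0 mg/mL protein) got 5 μM agent for 30 min at RT. Click reaction used rhodamine-alkyne 50 μM, TCEP 1 mM, TBTA 200 μM, CuSO4 1 mM, 1 h RT. Read-out: SDS-PAGE, in-gel fluorescence (ex 555/em 580 nm).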

[13] = system: Rattus norvegicus; test: Neurotoxicity in po dosed Sprague-Dawley rat assessed as time of peak effect by rotarod test; format: toxicity, organism-based; conditions: in vivo
[14] = system: Mus musculus; test: Anticonvulsant activity in ip dosed albino mouse assessed as protection against 6 Hz electric shock-induced seizures; format: functional
Outline: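 6 Hz psychomotor seizure test in mice dosed ip, with stimulation at 32 mA.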

[15] = system: Mus musculus; test: Anticonvulsant activity against 6 Hz electric shock-induced seizures in ip dosed albino mouse assessed as time of peak effect; format: functional
[16] = biological target: Dihydropyrimidinase-related protein 2 (Mus musculus) (UniProt O08553); test: Binding affinity to CRMP2 in ICR mouse brain […] at 5 uM by Western blot analysis in presence of rhodamine-containing 4-(3-azidopropylcarbamoyl)-2-(3,6-bis(dimethylamino)xanthylium-9-yl)benzoate; format: tissue-based
[17] = biological target: Dihydropyrimidinase-related protein 2 (Mus musculus) (UniProt O08553); test: Binding affinity to CRMP2 in ICR mouse brain […] at 5 uM by mass spectrometry in presence of rhodamine-containing 4-(3-azidopropylcarbamoyl)-2-(3,6-bis(dimethylamino)xanthylium-9-yl)benzoate; format: tissue-based
Outline: (§2)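 Brain soluble fraction from male 2-month ICR mice was Dounce-homogenized in 50 mM HEPES pH 7.4 and spun at 1200 × g then 100,000 × g at 4 °C. The fraction was exchanged into HEPES pH 8.0 at 2.0 mg/mL, treated with agent (5 μM, 30 min, room temperature), then clicked to rhodamine-azide (50 μM) with TCEP 1 mM, TBTA 200 μM and CuSO4 1 mM for 1 h. After SDS-PAGE, the ~62 kDa band was trypsin-digested, iTRAQ-labelled and analysed by LC-MS/MS.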

[18] = biological target: Dihydropyrimidinase-related protein 2 (Mus musculus) (UniProt O08553); test: Binding affinity to CRMP2 in ICR mouse brain […] at 5 uM by in-gel tryptic digestion analysis in presence of rhodamine-containing 4-(3-azidopropylcarbamoyl)-2-(3,6-bis(dimethylamino)xanthylium-9-yl)benzoate; format: tissue-based; outline: as §2

CC(=O)N[C@H](CO)C(=O)NCc1ccc(N=C=S)cc1
Ratio TD50/ED50 [1]: >59
Activity [2]: inactive
Activity [3]: inactive
Time [4]: 0.25 h
TD50 [5]: 47 mg/kg
ED50 [6]: 24 mg/kg
Time [7]: 0.5 h
Ratio TD50/ED50 [8]: 2
ED50 [9]: 4.2 mg/kg
Time [10]: 4 h
TD50 [11]: > 250 mg/kg

CC(=O)N[C@@H](COCCN=[N+]=[N-])C(=O)NCc1ccccc1
Activity [2]: inactive
Activity [3]: inactive
TD50 [5]: > 300 mg/kg
ED50 [6]: > 300 mg/kg

CC(=O)N[C@@H](COCCN=[N+]=[N-])C(=O)NCc1ccc(N=C=S)cc1
Activity [2]: inactive
Activity [3]: inactive
Activity [12]: Active
TD50 [5]: 300 mg/kg
ED50 [6]: 100 mg/kg
Time [7]: 0.25 h

C#Cc1ccc(CNC(=O)[C@@H](COC)NC(C)=O)cc1
Time [13]: 0.5 h
Activity [2]: inactive
Activity [3]: inactive
Time [4]: 0.5 h
TD50 [5]: 10 mg/kg
ED50 [6]: 3 mg/kg
Time [7]: 0.5 h
TD50 [11]: < 30 mg/kg

C#CCOC[C@@H](NC(C)=O)C(=O)NCc1ccccc1
Ratio TD50/ED50 [1]: >63
Activity [2]: inactive
Activity [3]: inactive
Time [4]: 0.25 h
TD50 [5]: 59 mg/kg
ED50 [14]: 29 mg/kg
Time [15]: 0.5 h
ED50 [6]: 16 mg/kg
Time [7]: 0.25 h
Ratio TD50/ED50 [8]: 3.7
ED50 [9]: 7.9 mg/kg
Time [10]: 0.5 h
TD50 [11]: > 500 mg/kg

CCCC(CCC)C(=O)[O-].[Na+] [VALPROATE SODIUM]
Time [13]: 0.5 h
Activity [2]: inactive
Activity [3]: inactive
Time [4]: 0.25 h
ED50 [6]: 270 mg/kg
Time [7]: 0.25 h
Time [10]: 0.5 h

CCC1(c2ccccc2)C(=O)NC(=O)NC1=O [PHENOBARBITAL]
Time [13]: 0.5 h
Activity [2]: inactive
Activity [3]: inactive
Time [4]: 0.5 h
ED50 [6]: 22 mg/kg
Time [7]: 1 h
ED50 [9]: 9.1 mg/kg
Time [10]: 5 h

C#Cc1ccc(CNC(=O)[C@H](COCCN=C=S)NC(C)=O)cc1
Activity [2]: inactive
Activity [3]: inactive
Activity [16]: inactive

CC(=O)N[C@H](COCCN=C=S)C(=O)NCc1ccccc1
Time [13]: 4 h
Activity [2]: inactive
Activity [3]: inactive
TD50 [5]: 30 mg/kg
ED50 [6]: > 300 mg/kg
Time [7]: 0.5 h
ED50 [9]: < 30 mg/kg
Time [10]: 4 h
TD50 [11]: > 30 mg/kg

C#Cc1ccc(CNC(=O)[C@H](COC)NC(C)=O)cc1
Activity [2]: inactive
Activity [3]: inactive
Time [4]: 0.5 h
TD50 [5]: 300 mg/kg
ED50 [6]: > 300 mg/kg
Time [7]: 0.5 h

C#CCOC[C@@H](NC(C)=O)C(=O)NCc1ccc(N=C=S)cc1
Activity [2]: inactive
Activity [3]: inactive
Activity [16]: Active
Activity [17]: Active
Time [4]: 0.25 h
TD50 [5]: 110 mg/kg
Activity [18]: Active
ED50 [14]: 53 mg/kg
Time [15]: 0.5 h
ED50 [6]: 45 mg/kg
Time [7]: 1 h
Ratio TD50/ED50 [8]: 2.4
ED50 [9]: > 30 mg/kg
TD50 [11]: > 30 mg/kg

C#CCOC[C@H](NC(C)=O)C(=O)NCc1ccc(N=C=S)cc1
Activity [2]: inactive
Activity [3]: inactive
Activity [16]: Active
Activity [17]: Active
TD50 [5]: > 300 mg/kg
Activity [18]: Active
ED50 [6]: > 300 mg/kg

CC(=O)N[C@H](COCCN=[N+]=[N-])C(=O)NCc1ccc(N=C=S)cc1
Activity [2]: inactive
Activity [3]: inactive
Activity [12]: Active
Time [4]: 0.5 h
TD50 [5]: 100 mg/kg
ED50 [6]: 100 mg/kg
Time [7]: 4 h

CC(=O)N[C@H](COCCN=[N+]=[N-])C(=O)NCc1ccccc1
Activity [2]: inactive
Activity [3]: inactive
Time [4]: 4 h
TD50 [5]: 100 mg/kg
ED50 [14]: 44 mg/kg
Time [15]: 0.5 h
ED50 [6]: 100 mg/kg
Time [7]: 4 h
ED50 [9]: > 40 mg/kg
Time [10]: 0.25 h
TD50 [11]: > 30 mg/kg

CC(=O)N[C@@H](CO)C(=O)NCc1ccc(N=C=S)cc1
Activity [2]: inactive
Activity [3]: inactive
TD50 [5]: 30 mg/kg
ED50 [6]: 100 mg/kg
ED50 [9]: 180 mg/kg
TD50 [11]: > 30 mg/kg

C#Cc1ccc(CNC(=O)[C@@H](COCCN=C=S)NC(C)=O)cc1
Activity [2]: inactive
Activity [3]: inactive
Activity [16]: inactive

C#CCOC[C@H](NC(C)=O)C(=O)NCc1ccccc1
Activity [2]: inactive
Activity [3]: inactive
TD50 [5]: > 300 mg/kg
ED50 [14]: > 30 mg/kg
ED50 [6]: > 300 mg/kg
ED50 [9]: 30 mg/kg
TD50 [11]: > 30 mg/kg

COC[C@@H](NC(C)=O)C(=O)NCc1ccccc1 [LACOSAMIDE]
Time [13]: 0.5 h
Activity [2]: inactive
Activity [3]: inactive
Time [4]: 0.25 h
ED50 [14]: 10 mg/kg
Time [7]: 0.5 h
ED50 [9]: 4.2 mg/kg
Time [10]: 0.5 h
TD50 [11]: > 250 mg/kg

CC(=O)N[C@@H](COCCN=C=S)C(=O)NCc1ccccc1
Activity [2]: inactive
Activity [3]: inactive
Time [4]: 0.5 h
TD50 [5]: 30 mg/kg
ED50 [6]: > 300 mg/kg
Time [7]: 0.5 h
ED50 [9]: < 30 mg/kg
Time [10]: 4 h

— ChEMBL document CHEMBL1156246 (J Med Chem, 2009)
